# Screening results (PubChem BioAssay)
# rRNA inh HTS = inhibitors of bacterial rRNA selective over humanized ribosomes; E. coli WT GFP vs humanized-ribosome RFP mutants, fluorescence, 24 h; hits give low values; DMSO median 0, no signal -100; AID 720706; actives 1.6% (n = 350,000); GFP signal change (wild-type ribosome), % (concentration not given with the values);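 active = significant combined selectivity score with lowered wild-type GFP, culture density cut under 30%, mutant RFP and density less affected; inactive = any of these conditions unmet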
# S100A4 MyoIIA = blocks human S100A4 binding to myosin IIA peptide | AID 652163 | S100A4/TAMRA-MyoIIA peptide fluorescence polarization | inhibition, % at 10.7 µM | actives 0.14% (n = 360,000);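 active = mean inhibition of at least 70% across replicates, with every replicate also reaching that level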
#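 Compound dosing: one dose per compound; test system: human S100A4 monomer with TAMRA-labelled myosin IIA peptide; probe or stimulus: TAMRA-labelled myosin IIA heavy-chain peptide probe, 5 nM; medium: HEPES buffer with Ca2+, pH 7.2; schedule: 5 min incubation before reading; benchmarks: neutral control DMSO, positive control TFP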
# F508del corr = CFTR F508del correction in bronchial cells; CFBE cells, YFP halide quenching; stimulated with forskolin plus potentiator P3; % fluorescence drop versus neutral controls; activity (quench increase), % at 7.58 µM; actives 0.36% (n = 350,000);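 active = mean added fluorescence quench of at least 8% versus neutral control, with both replicates also reaching 8%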;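 note: cells transiently co-express mutant CFTR-F508del with the halide-sensitive YFP; corrector assay measuring rescue of mutant channel to the surface after 24 h compound exposure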
# ERAP1 inh = ERAP1 (human) enzyme inhibition; recombinant ERAP1, Leu-AMC fluorescence, 60 min; inhibition, % at 10.7 µM; actives 0.15% (n = 340,000); Q9NZ08;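 active = mean replicate inhibition of at least 30%, or all replicates individually reaching that 30% level; inactive = mean below 30% and not every replicate reaching it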;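 note: 0% = neutral control wells and 100% = L-leucinethiol positive control wells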
# SIRT5 block = blocks human SIRT5 desuccinylation of peptide; Q9NXA8; AID 652115; Purified SirT5, succinyl-peptide AMC, trypsin-coupled fluorescence; actives 1.1% (n = 330,000); inhibition, % at 15 µM; in the data active = inhibition above about 15%
# * hit, by the source's call; x = not tested or not shown; ! = not active in a repeat. Most compounds without a hit are left out; they make up all but 3.1% or so of the library.
SMILES,rRNA inh HTS,S100A4 MyoIIA,F508del corr,ERAP1 inh,SIRT5 block
COc1ccc(/C=N/NC(=O)c2cc(C(C)(C)C)[nH]n2)cc1COc1ccc(F)cc1F,-24.4*,-6.4,-0.2,-1.9,-1.6
COc1cccc2cc(-c3ccnc(N)n3)oc12,-32.3*,-0.9,1.3,3.4,3.7
COc1cccc(-c2ccc3c(c2)[C@H]2[C@H](CCN2C(=O)c2ccccc2F)[C@@H](CO)N3C)c1,-9.8,x,-2.6,x,x
C/C(=N/NC(=O)C(O)(c1ccccc1)c1ccccc1)c1ccc([N+](=O)[O-])o1,-34.6*,5.7,-1.0,0.1,x
CO[C@@H]1CN(C)C(=O)c2ccc(NC(=O)C3CCC3)cc2OC[C@H](C)N(C(=O)NC(C)C)C[C@@H]1C,-0.5,17.6,-3.5,-2.8,0.2
CN(C)C(=O)c1ccc(-c2ccc3c(c2)[C@H]2[C@H](CCN2C(=O)C2CCOCC2)[C@@H](CO)N3C)cc1,2.1,-16.1,0.1,x,17.2*
C[C@H]1CN([C@@H](C)CO)C(=O)c2cc(Br)cnc2O[C@@H]1CN(C)Cc1ccccn1,-0.8,2.0,0.4,0.3,0.8
CC1CC(C)CN(CCCNC(=O)c2cc3c(s2)-c2ccccc2OC3)C1 (stereo not given),-3.8,-2.8,0.5,-53.7,-73.3
C[C@@H]1CN([C@@H](C)CO)C(=O)c2cc(NC(=O)C3CCCCC3)ccc2O[C@H]1CN(C)S(=O)(=O)c1ccc(Cl)cc1,-0.2,-13.3,-0.5,-3.4,9.2
Cc1cccc(/C=C2\Sc3ccc(C(=O)N4CCCCC4)cc3N(C)C2=O)c1,1.8,3.8,1.3,-1.4,-1.7
CCOC(=O)[C@@H]1[C@H]2COc3cc(OC)ccc3[C@@H]2N2C(=O)N(c3cccc(C)c3)C(=O)[C@]12C,3.6,87.2*,-2.1,0.7,x
C=CCOC(=O)C1=C[C@@H](c2ccc(Br)cc2)C[C@@H](OCc2ccc(CO)cc2)O1,-12.2,-3.4,2.2,-4.8,26.5*!
C[C@@H]1CN([C@H](C)CO)C(=O)c2cc(NS(=O)(=O)c3ccc(F)cc3)ccc2O[C@@H](C)CCCCO[C@H]1CN(C)S(=O)(=O)c1ccc(Cl)cc1,1.1,3.0,1.9,4.5,0.0
c1ccc(CN2CCC(=NNc3nc4ccccc4[nH]3)CC2)cc1,-26.6,-0.9,x,-1.6,10.4
C(=N\Nc1ccc2nncn2n1)/c1ccccn1,-34.2*,0.2,2.2,-1.9,1.2
Cn1nc(-c2ccccc2)c(N2CCCCC2)cc1=O,-41.5*,-6.4,1.2,-3.8,-1.8
COc1ccc(-c2cn(CC[C@H]3CC[C@@H](NS(=O)(=O)c4ccccc4C)[C@@H](CO)O3)nn2)cc1,-3.1,10.9,0.0,2.8,1.6
O=C(CN1C(=O)/C(=C/c2ccco2)SC1=S)Nc1ccc(O)c(C(=O)O)c1,0.3,-23.8,-2.1,-0.5,53.0*
CC(C)NC(=O)N(C)C[C@H]1Oc2ccc(NC(=O)Nc3ccc(C(F)(F)F)cc3)cc2CC(=O)N([C@@H](C)CO)C[C@@H]1C,-2.2,10.4,-1.7,3.4,-1.8
C[C@@H]1CN([C@H](C)CO)S(=O)(=O)c2ccc(-c3cccc(F)c3)cc2O[C@@H]1CN(C)S(=O)(=O)c1ccc(F)cc1,4.2,18.4,0.3,-0.1,20.0*
C[C@H](NC(=O)[C@H]1[C@H](CO)[C@H]2Cn3c(ccc(C4=CCCC4)c3=O)[C@H]2N1C)c1ccccc1,-2.3,-22.1,3.0,4.1,-3.5
C[C@@H]1CN([C@@H](C)CO)S(=O)(=O)c2ccc(C#CC3CCCC3)cc2O[C@@H]1CN(C)Cc1cccnc1,-20.8,4.3,6.1,0.3,8.8
COc1cccc(S(=O)(=O)N2C[C@@H](O)COC[C@H]3O[C@@H](CC(=O)N4CCCCC4)CC[C@@H]32)c1,1.0,-6.5,0.6,-2.5,7.4
O=C(CCc1nnc(Cc2cccc(C(F)(F)F)c2)o1)NCC(F)(F)F,19.6,-1.3,x,0.1,17.7*
Cc1ccc(S(=O)(=O)Nc2ccc3c(c2)CC(=O)N([C@H](C)CO)C[C@H](C)[C@H](CN(C)Cc2ccc(-c4ccccc4)cc2)O3)cc1,-0.4,-6.9,2.8,-1.2,3.0
SMILES,rRNA inh HTS,S100A4 MyoIIA,F508del corr,ERAP1 inh,SIRT5 block
N#Cc1c(SCC(=O)Nc2nccs2)sc2c(O)cc(=O)[nH]c12,-1.9,-9.9,1.1,0.6,25.6*
CNc1nc(NCc2ccc(C)cc2C)c2sccc2n1,-10.7,-3.1,-0.2,2.6,-1.9
Cn1cnc(Sc2ncnc3nc[nH]c23)c1[N+](=O)[O-],-8.6,-2.3,2.1,41.1*,-0.2
C[C@@H]1CN([C@H](C)CO)C(=O)c2c(c3ccccc3n2C)-c2ccccc2CO[C@@H]1CN(C)Cc1ccc2c(c1)OCO2,-4.6,4.2,2.4,-2.9,12.3
CC(C)(C)C1CCC(=NNc2nc3ccccc3[nH]2)CC1 (stereo not given),-23.0*,0.4,0.7,1.8,19.0*
Cn1ccsc1=NC(=O)c1ccc(Cl)cc1,-27.1*,-0.9,-1.6,1.1,x
